Compound activity from PubChem BioAssay.
In the library only some 2.1% were active in any assay of this set; here they are far more common.
SUMO1-SIM PPI: SUMO1-SIM interaction modulation. SUMO1 binding to a labelled peptide, TR-FRET, 1 h. inhibition, % at 20 µM. actives 0.33% (n = 360,000). AID 602429; in the data active means inhibition above about 37%
Target sequence (P63165 whole entry, looked up): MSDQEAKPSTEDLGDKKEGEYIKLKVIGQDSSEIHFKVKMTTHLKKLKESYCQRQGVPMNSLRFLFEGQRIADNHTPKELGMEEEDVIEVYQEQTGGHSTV
STEP inh: inhibitors of human striatal-enriched phosphatase STEP; recombinant STEP, OMFP fluorogenic substrate, fluorescence; inhibition, % at 20 µM; actives 0.25% (n = 360,000); P54829; AID 588621;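 active means inhibition at 20 µM, scaled per plate between control wells, above about 37%, limit read from the data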;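 further: 0% = DMSO with enzyme and substrate and 100% = substrate only without enzyme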
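System: isolated STEP enzyme; schedule: 20 min enzyme reaction at room temperature, protected from light; medium: Bis-Tris buffer pH 6.0, 2.5 mM DTT, 0.005% Tween 20; signal: fluorescence, 480/540 nm; dosing: single compound dose of 20 µM, 1% DMSO final; also added: OMFP substrate, 25 µM final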
LMPTP block: LMPTP (human) inhibition; P24666; recombinant LMPTP-A, OMFP fluorogenic substrate, fluorescence intensity; inhibition, % at 20 µM; actives 0.22% (n = 360,000);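 active means compounds that cut the enzyme signal by at least half of the control window in the single-dose screen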;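 further: plate controls were DMSO wells with enzyme plus substrate for no effect and substrate without enzyme for full effect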
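Assay system: LMPTP-A enzyme. Input: 0.625 nM LMPTP-A final. Probe or stimulus: 400 µM OMFP. Compound dosing: single 20 µM dose. Schedule: 50 min dark incubation at room temperature. Detection: fluorescence intensity of OMFP turnover product. Read-out: percent inhibition versus substrate-only and uninhibited controls. Benchmarks: no-enzyme low control, uninhibited high control.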
Scp-1 inhibitor: inhibitors of human Scp-1 phosphatase; Q9GZU7; Recombinant Scp1, phosphopeptide, malachite green phosphate absorbance; inhibition, % at 20 µM; actives 0.88% (n = 340,000); AID 493091;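 active means inhibition above about 50% at 20 µM, limit read from the data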;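 further: plate controls were DMSO wells with enzyme for no effect and wells lacking enzyme for full effect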
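assay system = SCP-1 phosphatase catalytic domain, residues 76-261 | buffer or medium = 50 mM Tris acetate pH 5.5, 0.005% Tween-20, 10 mM MgCl2 | incubation = enzyme reaction 45 min at room temperature, colour 5 min, stabilisation 30 min | signal = Phosphate-binding colour reagent, absorbance read at 630 nm | measure = % inhibition at 20 µM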
GRK2 inh: blocks RNA aptamer binding to human GRK2 | P25098 | bead flow cytometry, FAM-aptamer displacement from GRK2 | inhibition of aptamer binding, % at 10 µM | actives 0.59% (n = 330,000) | AID 488847;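 active means inhibition of aptamer binding above 40%, roughly 3 SD of noise, on plates passing a quality check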;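 further: median bead fluorescence of bound FAM aptamer so fluorescent compounds give negative values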
Target sequence (P25098 whole entry, looked up): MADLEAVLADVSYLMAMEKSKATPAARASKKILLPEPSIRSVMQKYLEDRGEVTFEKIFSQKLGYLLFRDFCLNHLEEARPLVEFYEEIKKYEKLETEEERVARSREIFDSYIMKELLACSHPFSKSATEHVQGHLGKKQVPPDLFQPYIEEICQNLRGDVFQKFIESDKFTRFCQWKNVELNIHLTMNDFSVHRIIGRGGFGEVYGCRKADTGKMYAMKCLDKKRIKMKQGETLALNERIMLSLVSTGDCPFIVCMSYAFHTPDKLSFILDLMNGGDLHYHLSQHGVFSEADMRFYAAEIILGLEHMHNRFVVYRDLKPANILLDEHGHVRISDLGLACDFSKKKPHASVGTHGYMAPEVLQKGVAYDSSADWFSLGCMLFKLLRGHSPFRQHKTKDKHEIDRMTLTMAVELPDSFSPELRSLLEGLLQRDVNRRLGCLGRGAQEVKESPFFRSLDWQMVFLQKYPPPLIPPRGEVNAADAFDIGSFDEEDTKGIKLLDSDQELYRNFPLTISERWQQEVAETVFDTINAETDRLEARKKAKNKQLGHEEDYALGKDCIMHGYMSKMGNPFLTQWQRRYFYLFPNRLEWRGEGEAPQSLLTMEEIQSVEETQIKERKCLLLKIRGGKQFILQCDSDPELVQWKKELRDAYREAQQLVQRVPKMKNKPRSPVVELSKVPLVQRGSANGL
DNMT1 block: inhibitors of human DNMT1; P26358; DNMT1 molecular beacon, Hinp1I cleavage, fluorescence; inhibition (reported as % activation of signal), % at 10 µM; actives 0.83% (n = 360,000); in the data active means inhibition above about 50%
GRK2 CP1: human GRK2 inhibition confirmation, cherry pick 1 | shares compounds with GRK2 inh | bead-bound GRK2, FAM-aptamer displacement, flow cytometry | aptamer displacement, % at 10 µM | actives 4% (n = 2,000);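 active means aptamer displacement above 40%, near three times the noise of non-fluorescent compounds, on plates passing quality checks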;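 further: negative values mostly reflect intrinsic compound fluorescence rather than true enhancement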
Aptamer quench: quenches fluorescent RNA aptamer, GRK2 hit artifact; shares compounds with GRK2 inh; Fluorescent RNA aptamer beads, quenching, flow cytometry; active compounds read high; fluorescence change (kMESF span), kMESF (concentration not given with the values); 110 tested, under 10 active;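 active means compounds whose bead fluorescence drops by more than 37 kMESF across the dose range, marking them as dye quenchers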
FAM quench CP1: aptamer fluorescence quenching in GRK2 counter-screen | shares compounds with GRK2 inh | fluorescence response (% of DMSO), % at 10 µM | Carboxyfluorescein RNA aptamer on beads, flow cytometry quenching; active compounds read low | AID 504580 | 2,000 tested, under 10 active;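 active means compounds that quench the bead-bound fluorescent RNA probe, cutting fluorescence to under half of the solvent control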;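 further: counterscreen run without GRK2 so only probe quenching by compound is measured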
GRK2 confirm 2: confirmation of human GRK2 inhibitors binding RNA aptamer site. bead-bound GRK2, FAM-aptamer displacement, flow cytometry. AID 504782. 360 tested, under 10 active. inhibition of aptamer binding, % at 10 µM. shares compounds with GRK2 inh;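 active means inhibition of aptamer binding above 40%, about triple the noise seen with nonglowing compounds, on plates passing quality control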;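 further: negative values mostly come from compounds that fluoresce themselves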
Aptamer quench3: counter-screen for GRK2 aptamer inhibitors: fluorescent aptamer quenchers; shares compounds with GRK2 inh; Streptavidin beads, FAM-RNA aptamer fluorescence quenching, flow cytometry; change in fluorescence (kMESF span), kMESF (test concentration not listed); 25 tested, under 10 active;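 active means compounds quenching the bead-bound labeled aptamer, with fluorescence dropping by more than 37 kMESF over the dose range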
FAM quench SP: quenches fluorescent RNA aptamer, GRK2 hit artifact | shares compounds with GRK2 inh | carboxyfluorescein RNA aptamer beads, flow cytometry quenching; active compounds read low | fluorescence response vs DMSO, % at 10 µM | 360 tested, under 10 active | AID 588494;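 active means response vs DMSO under 50%, meaning signal dropped by over half, treated as fluorescence quencher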;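 further: labelled aptamer on streptavidin beads without GRK2 as a quench counter-screen; 100% = bead fluorescence of DMSO wells and lower means quenching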
FAM quench PS1: quenches fluorescent RNA aptamer, GRK2 hit artifact. AID 588496. Bead-bound FAM RNA aptamer fluorescence quenching, flow cytometry; active compounds read low. 35 tested, under 10 active. fluorescence ratio to DMSO, % at 11.1 µM. shares compounds with GRK2 inh;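 active means compounds that dim the fluorescent label, raw bead signal shifting by over 33 units between lowest and highest dose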
Scp1 confirm: confirmation of human Scp-1 phosphatase inhibitors. recombinant SCP-1 catalytic domain, phosphate release, malachite green absorbance. shares compounds with Scp-1 inhibitor. actives 61% (n = 2,500). inhibition, % at 20 µM;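 further: plate controls were DMSO with enzyme for no effect and buffer wells lacking enzyme for full effect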
Scp-1 MG ctr: interferes with malachite green readout, flagging false Scp-1 hits; shares compounds with Scp-1 inhibitor; Colorimetric interference counterscreen, malachite green absorbance 630 nm; apparent inhibition (interference), % at 20 µM; 2,500 tested, under 10 active; AID 540313;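 further: compounds added after enzyme reaction finished so only phosphate colour detection is probed; plate controls were DMSO wells with completed Scp-1 reaction for no effect and substrate wells lacking enzyme for full effect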
Scp1 DSF: Scp-1 (human) binding by thermal shift | shares compounds with Scp-1 inhibitor | Recombinant SCP1, Sypro Orange thermal shift Tm | thermal shift relative to vanadate control, % at 40 µM | actives 25% (n = 1,500);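 active means substances whose mean melting-temperature shift, as a percentage of the reference inhibitor's shift, reaches about 5.3%, limit read from the data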;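 further: 0% = Tm of DMSO wells and 100% = Tm with sodium orthovanadate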
Beacon interf DR: counter-screen for DNMT1 inhibitors: spectral interference, dose response; shares compounds with DNMT1 block; AID 602382; 200 tested, under 10 active; IC50, µM; molecular beacon fluorescence; call rule not given here
DNMT1 confirm: confirmation of human DNMT1 inhibitors | DNMT1 molecular beacon HinP1I cleavage, fluorescence | actives 8% (n = 2,300) | shares compounds with DNMT1 block | inhibition, % at 10 µM;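 active means average inhibition of at least 30% in the single-concentration confirmation test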
Beacon interf: beacon fluorescence artifact counter-screen | shares compounds with DNMT1 block | DNMT1 molecular beacon spectral interference counterscreen, fluorescence 485/520 | activation (fluorescence interference), % at 10 µM | actives 1% (n = 2,300);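 active means activation of at least 30% at 10 µM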;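 further: DNMT1 catalytic domain with a HinP1I cleavage step and a FAM/dabcyl DNA beacon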
* = called active by the depositor; . = no result shown.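 How the source made its calls, unless noted: active means inhibition of at least 30% at 20 µM; inactive means the rest.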

SMILES	SUMO1-SIM PPI	STEP inh	LMPTP block	Scp-1 inhibitor	GRK2 inh	DNMT1 block	GRK2 CP1	FAM quench CP1	DNMT1 confirm	Beacon interf	others
O=C(O)c1cc(-c2ccc(/C=C3\NC(=O)N(c4ccc(Cl)cc4)C3=O)o2)ccc1Cl	28.6	39.0	2.4	74.0*	50.0*	98.8*	25.0	108.9	20.8	-1.5
O=C(Cn1cnc2scc(-c3cccc([N+](=O)[O-])c3)c2c1=O)NCc1ccco1	-7.2	7.5	21.4	77.7*	88.0*	82.9*	7.2	94.4	16.5	-1.4	Scp1 confirm=70.3*;Scp-1 MG ctr=-11.5;Scp1 DSF=10.6*
CCc1cccc(NC(=O)CCCCCC2NC(=O)NC2C)c1 (centres undefined)	1.7	-1.7	-1.5	-7.4	0.0	1.1	.	.	.	.	Scp1 confirm=-18.8;Scp-1 MG ctr=-15.6
CCCCN(C(=O)c1ccccc1Cl)C(CC(C)C)c1nc2ccccc2[nH]1 (centres undefined)	-1.1	-1.4	0.0	.	.	-4.2	.	.	.	.
Cc1ccc(C)c(OCCn2nnc3ccccc32)c1	7.3	-1.2	-0.4	-3.5	1.0	7.6	.	.	.	.
O=C(c1ccc(=O)oc1)N1CCCc2ccccc21	11.5	12.9	2.0	43.0	42.0*	105.0*	6.9	106.2	9.9	-4.4
O=C1C=C(O)CC(c2ccco2)C1 (centres undefined)	17.9	0.6	-0.7	44.4	91.0*	79.6*	5.6	102.2	4.3	2.8
CCC(CC)C(=O)N(C)c1c(C)nc2c(OCCC3CCCCC3)cccn12	5.9	5.2	2.6	.	.	-5.5	.	.	.	.
O=C(O)c1cccc(-n2cccc2/C=C/[N+](=O)[O-])c1	67.7*	20.9	5.4	85.4*	51.0*	88.6*	30.4	99.5	5.0	-1.4
Cc1c(NC(=O)CN2C(=O)NC(C)(c3ccccc3)C2=O)c(=O)n(-c2ccccc2)n1C (centres undefined)	-1.5	1.6	-0.1	0.7	0.0	-0.3	.	.	.	.	Scp1 confirm=-15.7;Scp-1 MG ctr=-18.9
COc1ccc(NC(=O)CSc2nc3ccccc3c3nc4ccccc4n23)cc1	-1.3	0.6	0.6	3.2	0.0	58.0*	-3.3	104.9	4.6	-6.9
Cc1ccccc1NC(=O)CN1C(=O)N/C(=C\c2ccc(N3CCOCC3)c(F)c2)C1=O	-12.0	4.2	-0.2	-3.5	1.0	8.1	-0.5	98.0	.	.
CC(CNc1ccccc1O)C(=O)O (centres undefined)	-3.2	-1.4	-1.1	73.1*	62.0*	63.6*	.	.	1.7	0.0	GRK2 confirm 2=24.6;FAM quench SP=108.0;Scp1 confirm=43.4*;Scp-1 MG ctr=-16.9;Scp1 DSF=-2.7
Cc1ccc(C(=O)NCCN2CCNC2=O)cc1	3.3	4.3	-0.5	-18.2	2.0	1.4	.	.	.	.	Scp1 confirm=-10.6;Scp-1 MG ctr=-7.3
C=C(C)C(=O)Nc1cccc(C2=NOC3(C2)C[C@@H](C(N)=O)N(C(=O)/C=C/C=C/C)C3)c1 (some centres undefined)	104.8*	11.3	0.0	75.3*	92.0*	105.2*	82.5*	100.4	89.5*	-2.9	Aptamer quench=10.4;Beacon interf DR=>99
CCCCNS(=O)(=O)c1cccc(NC(=O)[C@@H]2O[C@H](CO)[C@H](O)[C@H](O)[C@H]2O)c1	0.8	0.1	-1.0	.	.	3.1	.	.	.	.
CCN(CC)c1ccc(NC(=O)CCS(=O)(=O)c2ccc(Br)cc2)c(C)c1	26.8	4.3	-0.7	81.7*	83.0*	96.7*	72.8*	91.4	42.2*	4.0	Aptamer quench=54.7*;Aptamer quench3=4.6;FAM quench PS1=98.0;Scp1 confirm=48.8*;Scp-1 MG ctr=-15.6;Scp1 DSF=-13.7;Beacon interf DR=>99
O=C(O)c1ccc(-n2cccc2/C=C2/NC(=O)N(c3ccccc3)C2=O)cc1	88.6*	72.8*	26.5	89.0*	73.0*	92.8*	36.0	94.4	82.9*	-2.8	Beacon interf DR=>99
Cc1ccc(NC(=O)C2CCN(S(=O)(=O)c3cc([N+](=O)[O-])ccc3Cl)CC2)nc1	-24.4	1.4	-0.6	23.1	9.0	7.9	.	.	.	.
COc1ccc(CNC(=O)CN(C)S(=O)(=O)c2ccc3c(c2)n(C)c(=O)c(=O)n3C)cc1	5.1	-0.1	-0.8	-5.5	0.0	-0.4	.	.	.	.	Scp1 confirm=-8.1;Scp-1 MG ctr=-11.7
CCN(C(=O)C(C)N1C(=O)/C(=C/c2ccco2)SC1=S)C1CCS(=O)(=O)C1 (centres undefined)	-3.0	14.8	4.0	35.9	42.0*	63.4*	1.1	101.5	0.0	1.2
O=C(COC(=O)C1CC1)Nc1ccc2[nH]c(=O)[nH]c2c1	7.5	2.6	1.7	1.9	0.0	2.9	.	.	.	.
